# Data from ChEMBL document CHEMBL4325860, “Synthesis of novel 2-(1-adamantanylcarboxamido)thiophene derivatives. Selective cannabinoid type 2 (CB2) receptor agonists as potential agents for the treatment of skin inflammatory disease” (Eur J Med Chem, 2019).
# Calls of active or inactive are those of the source. The rule behind the calls is not given here.
# Biological target: T1, Cannabinoid receptor 2 (Homo sapiens, UniProt P34972)
# Test: Activity at recombinant human CB2R expressed in CHOK1 cells assessed as effect on basal intracellular cAMP levels at higher concentration measured after 30 mins by chemiluminescent assay
# Format: functional, cell-based
# Conditions: not given
# T1 sequence (P34972 whole entry): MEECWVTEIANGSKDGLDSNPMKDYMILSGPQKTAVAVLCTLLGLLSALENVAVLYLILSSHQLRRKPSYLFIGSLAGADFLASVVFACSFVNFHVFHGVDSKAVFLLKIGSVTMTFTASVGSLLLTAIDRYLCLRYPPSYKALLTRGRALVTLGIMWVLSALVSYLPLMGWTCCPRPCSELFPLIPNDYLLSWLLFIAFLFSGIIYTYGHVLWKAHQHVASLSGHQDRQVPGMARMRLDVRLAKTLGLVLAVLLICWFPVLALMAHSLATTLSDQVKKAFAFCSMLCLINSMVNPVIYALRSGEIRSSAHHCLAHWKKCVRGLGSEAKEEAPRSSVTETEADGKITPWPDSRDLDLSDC
row,Structure (SMILES),Activity
1,CCCCc1sc(NC(=O)C23CC4CC(CC(C4)C2)C3)c(C(=O)OC)c1C,inactive
2,COC(=O)c1c(NC(=O)C23CC4CC(CC(C4)C2)C3)sc2c1CCCC2,inactive

# Biological target: T1, Cannabinoid receptor 2
# Test: Agonist activity at recombinant human CB2R expressed in CHOK1 cells assessed as inhibition of NKH477-stimulated intracellular cAMP levels after 30 mins by chemiluminescent assay
# Format: functional, cell-based
# Conditions: not given
# Method in brief: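 cAMP Hunter enzyme fragment complementation assay with chemiluminescent detection, in stable CHO cells expressing human CB2R, stimulated with NKH-477. Concentration-response curves. Response normalized with NKH-477 alone as 100%. Mean ± SEM of three independent experiments run in triplicate.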
row,Structure (SMILES),EC50
1,COC(=O)c1c(NC(=O)C23CC4CC(CC(C4)C2)C3)sc(C)c1C,318 nM
2,CCCCc1sc(NC(=O)C23CC4CC(CC(C4)C2)C3)c(C(=O)OC)c1C,1140 nM
3,COC(=O)c1c(NC(=O)C23CC4CC(CC(C4)C2)C3)sc2c1CCCC2,1530 nM
4,CCc1sc(NC(=O)C23CC4CC(CC(C4)C2)C3)c(C(=O)OC)c1C,371 nM
5,CCc1c(C)sc(NC(=O)C23CC4CC(CC(C4)C2)C3)c1C(=O)OC,197 nM

# Tested on: HaCaT
# Test: Antiinflammatory activity in human HaCaT cells assessed as inhibition of polyinosinic polycytidylic acid-stimulated MCP2 release at 10 uM measured after 6 hrs in presence of CB2R antagonist AM630 by ELISA
# Format: functional, cell-based
# Conditions: not given
# Method in brief: (§1)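 HaCaT keratinocytes stimulated with poly-(I:C) at 100 µg/mL. MCP-2 release measured with test agent at 10 µM, alone or co-incubated with the CB2R antagonist AM630 at 0.1 µM.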
row,Structure (SMILES),inhibition
1,CCc1c(C)sc(NC(=O)C23CC4CC(CC(C4)C2)C3)c1C(=O)OC,inactive

# Biological target: T1, Cannabinoid receptor 2
# Test: Displacement of [3H]CP55940 from recombinant human CB2R expressed in HEK293 cell membranes at 10 uM measured after 90 mins relative to control
# Conditions: not given
row,Structure (SMILES),inhibition
1,COC(=O)c1c(NC(=O)N2CCOCC2)sc2c1CCCC2,> 50%
2,COC(=O)c1c(-c2ccccc2)csc1NC(=O)C12CC3CC(CC(C3)C1)C2,> 50%
3,COC(=O)c1c(NC(=O)C23CC4CC(CC(C4)C2)C3)sc(C)c1C,> 50%
4,CCCCc1sc(NC(=O)C23CC4CC(CC(C4)C2)C3)c(C(=O)OC)c1C,> 50%
5,COc1ccc(C(=O)c2c(C)n(CCN3CCOCC3)c3cc(I)ccc23)cc1,> 50%
6,CCCc1cc(C(=O)OC)c(NC(=O)C23CC4CC(CC(C4)C2)C3)s1,> 50%
7,COC(=O)c1c(NC(=O)C23CC4CC(CC(C4)C2)C3)sc2c1CCCC2,> 50%
8,COC(=O)c1cccnc1NC(=O)C12CC3CC(CC(C3)C1)C2,> 50%
9,COC(=O)c1nn(C)cc1NC(=O)C12CC3CC(CC(C3)C1)C2,> 50%
10,CCc1sc(NC(=O)C23CC4CC(CC(C4)C2)C3)c(C(=O)OC)c1C,> 50%
11,CCCc1c(C)sc(NC(=O)C23CC4CC(CC(C4)C2)C3)c1C(=O)OC,> 50%
12,CCCCCc1sc(NC(=O)C23CC4CC(CC(C4)C2)C3)c(C(=O)OC)c1-c1ccccc1,> 50%
13,CCc1c(C)sc(NC(=O)C23CC4CC(CC(C4)C2)C3)c1C(=O)OC,> 50%

# Biological target: Cannabinoid receptor 1 (Homo sapiens, UniProt P21554)
# Sequence (P21554 whole entry): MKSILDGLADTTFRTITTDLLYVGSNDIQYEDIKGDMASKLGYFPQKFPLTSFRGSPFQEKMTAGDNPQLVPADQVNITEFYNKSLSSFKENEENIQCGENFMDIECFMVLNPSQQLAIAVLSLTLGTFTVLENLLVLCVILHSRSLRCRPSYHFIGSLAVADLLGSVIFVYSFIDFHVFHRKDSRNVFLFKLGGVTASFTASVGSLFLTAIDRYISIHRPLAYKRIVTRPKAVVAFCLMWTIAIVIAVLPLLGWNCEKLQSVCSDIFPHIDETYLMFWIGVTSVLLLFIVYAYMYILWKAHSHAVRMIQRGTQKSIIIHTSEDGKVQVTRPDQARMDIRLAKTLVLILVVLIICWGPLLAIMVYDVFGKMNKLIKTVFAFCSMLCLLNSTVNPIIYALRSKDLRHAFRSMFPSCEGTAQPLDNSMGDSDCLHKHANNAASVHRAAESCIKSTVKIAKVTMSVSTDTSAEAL
# Test: Displacement of [3H]CP55940 from recombinant human CB1R expressed in HEK293 cell membranes measured after 90 mins
# Conditions: not given
row,Structure (SMILES),Ki
1,COC(=O)c1c(NC(=O)N2CCOCC2)sc2c1CCCC2,> 10000 nM
2,COC(=O)c1c(-c2ccccc2)csc1NC(=O)C12CC3CC(CC(C3)C1)C2,> 10000 nM
3,COC(=O)c1c(NC(=O)C23CC4CC(CC(C4)C2)C3)sc(C)c1C,> 10000 nM
4,CCCCc1sc(NC(=O)C23CC4CC(CC(C4)C2)C3)c(C(=O)OC)c1C,58.9 nM
5,CCCc1cc(C(=O)OC)c(NC(=O)C23CC4CC(CC(C4)C2)C3)s1,1340 nM
6,COC(=O)c1c(NC(=O)C23CC4CC(CC(C4)C2)C3)sc2c1CCCC2,> 10000 nM
7,COC(=O)c1cccnc1NC(=O)C12CC3CC(CC(C3)C1)C2,> 10000 nM
8,COC(=O)c1nn(C)cc1NC(=O)C12CC3CC(CC(C3)C1)C2,> 10000 nM
9,CCc1sc(NC(=O)C23CC4CC(CC(C4)C2)C3)c(C(=O)OC)c1C,2120 nM
10,CCCCCc1sc(NC(=O)C23CC4CC(CC(C4)C2)C3)c(C(=O)OC)c1-c1ccccc1,519 nM
11,CCc1c(C)sc(NC(=O)C23CC4CC(CC(C4)C2)C3)c1C(=O)OC,185 nM

# Species: Homo sapiens
# Test: Selectivity index, ratio of Ki for displacement of [3H]CP55940 from recombinant human CB1R expressed in HEK293 cell membranes to Ki for displacement of [3H]CP55940 from recombinant human CB2R expressed in HEK293 cell membranes
# Conditions: not given
# Method in brief: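 Competition binding on membranes of HEK cells transfected with human CB1R or CB2R, radioligand [³H]CP-55,940. Ki from at least three separate experiments run in duplicate, reported as mean. Selectivity index = Ki(CB1R)/Ki(CB2R).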
row,Structure (SMILES),Ratio Ki
1,COC(=O)c1c(NC(=O)N2CCOCC2)sc2c1CCCC2,> 4
2,COC(=O)c1c(-c2ccccc2)csc1NC(=O)C12CC3CC(CC(C3)C1)C2,> 285
3,COC(=O)c1c(NC(=O)C23CC4CC(CC(C4)C2)C3)sc(C)c1C,> 1080
4,CCCCc1sc(NC(=O)C23CC4CC(CC(C4)C2)C3)c(C(=O)OC)c1C,34
5,CCCc1cc(C(=O)OC)c(NC(=O)C23CC4CC(CC(C4)C2)C3)s1,186
6,COC(=O)c1c(NC(=O)C23CC4CC(CC(C4)C2)C3)sc2c1CCCC2,> 1970
7,COC(=O)c1cccnc1NC(=O)C12CC3CC(CC(C3)C1)C2,> 8
8,COC(=O)c1nn(C)cc1NC(=O)C12CC3CC(CC(C3)C1)C2,> 11
9,CCc1sc(NC(=O)C23CC4CC(CC(C4)C2)C3)c(C(=O)OC)c1C,358
10,CCCc1c(C)sc(NC(=O)C23CC4CC(CC(C4)C2)C3)c1C(=O)OC,257
11,CCCCCc1sc(NC(=O)C23CC4CC(CC(C4)C2)C3)c(C(=O)OC)c1-c1ccccc1,65
12,CCc1c(C)sc(NC(=O)C23CC4CC(CC(C4)C2)C3)c1C(=O)OC,75

# Biological target: T1, Cannabinoid receptor 2
# Test: Agonist activity at recombinant human CB2R expressed in CHOK1 cells assessed as inhibition of NKH477-stimulated intracellular cAMP levels preincubated for 15 mins followed by CB2R agonist JWH133 addition and measured after 30 mins by chemiluminescent assay
# Format: functional, cell-based
# Conditions: not given
row,Structure (SMILES),inhibition
1,COC(=O)c1c(NC(=O)C23CC4CC(CC(C4)C2)C3)sc(C)c1C,inactive
2,CCCCc1sc(NC(=O)C23CC4CC(CC(C4)C2)C3)c(C(=O)OC)c1C,inactive
3,COC(=O)c1c(NC(=O)C23CC4CC(CC(C4)C2)C3)sc2c1CCCC2,inactive
4,CCc1sc(NC(=O)C23CC4CC(CC(C4)C2)C3)c(C(=O)OC)c1C,inactive
5,CCc1c(C)sc(NC(=O)C23CC4CC(CC(C4)C2)C3)c1C(=O)OC,inactive

# Biological target: Cannabinoid receptor 1 (CB1R) (Homo sapiens, UniProt P21554)
# Sequence (P21554 whole entry): as above
# Test: Displacement of [3H]CP55940 from recombinant human CB1R expressed in HEK293 cell membranes at 10 uM measured after 90 mins relative to control
# Conditions: membranes of HEK293 cells expressing recombinant human CB1R, probe [3H]CP55940
row,Structure (SMILES),"inhibition at 1.5 h, 10 µM"
1,COC(=O)c1c(NC(=O)N2CCOCC2)sc2c1CCCC2,< 50%
2,COC(=O)c1c(-c2ccccc2)csc1NC(=O)C12CC3CC(CC(C3)C1)C2,< 50%
3,COC(=O)c1c(NC(=O)C23CC4CC(CC(C4)C2)C3)sc(C)c1C,< 50%
4,CCCCc1sc(NC(=O)C23CC4CC(CC(C4)C2)C3)c(C(=O)OC)c1C,< 50%
5,COc1ccc(C(=O)c2c(C)n(CCN3CCOCC3)c3cc(I)ccc23)cc1,< 50%
6,CCCc1cc(C(=O)OC)c(NC(=O)C23CC4CC(CC(C4)C2)C3)s1,< 50%
7,COC(=O)c1c(NC(=O)C23CC4CC(CC(C4)C2)C3)sc2c1CCCC2,< 50%
8,COC(=O)c1cccnc1NC(=O)C12CC3CC(CC(C3)C1)C2,< 50%
9,COC(=O)c1nn(C)cc1NC(=O)C12CC3CC(CC(C3)C1)C2,< 50%
10,CCc1sc(NC(=O)C23CC4CC(CC(C4)C2)C3)c(C(=O)OC)c1C,< 50%
11,CCCc1c(C)sc(NC(=O)C23CC4CC(CC(C4)C2)C3)c1C(=O)OC,< 50%
12,CCCCCc1sc(NC(=O)C23CC4CC(CC(C4)C2)C3)c(C(=O)OC)c1-c1ccccc1,< 50%
13,CCc1c(C)sc(NC(=O)C23CC4CC(CC(C4)C2)C3)c1C(=O)OC,< 50%

# Biological target: T1, Cannabinoid receptor 2
# Test: Displacement of [3H]CP55940 from recombinant human CB2R expressed in HEK293 cell membranes measured after 90 mins
# Conditions: not given
row,Structure (SMILES),Ki
1,COC(=O)c1c(NC(=O)N2CCOCC2)sc2c1CCCC2,2490 nM
2,COC(=O)c1c(-c2ccccc2)csc1NC(=O)C12CC3CC(CC(C3)C1)C2,35 nM
3,COC(=O)c1c(NC(=O)C23CC4CC(CC(C4)C2)C3)sc(C)c1C,9.24 nM
4,CCCCc1sc(NC(=O)C23CC4CC(CC(C4)C2)C3)c(C(=O)OC)c1C,1.72 nM
5,CCCc1cc(C(=O)OC)c(NC(=O)C23CC4CC(CC(C4)C2)C3)s1,7.21 nM
6,COC(=O)c1c(NC(=O)C23CC4CC(CC(C4)C2)C3)sc2c1CCCC2,5.08 nM
7,COC(=O)c1cccnc1NC(=O)C12CC3CC(CC(C3)C1)C2,1220 nM
8,COC(=O)c1nn(C)cc1NC(=O)C12CC3CC(CC(C3)C1)C2,845 nM
9,CCc1sc(NC(=O)C23CC4CC(CC(C4)C2)C3)c(C(=O)OC)c1C,5.92 nM
10,CCCCCc1sc(NC(=O)C23CC4CC(CC(C4)C2)C3)c(C(=O)OC)c1-c1ccccc1,8.03 nM
11,CCc1c(C)sc(NC(=O)C23CC4CC(CC(C4)C2)C3)c1C(=O)OC,2.46 nM

# Tested on: HaCaT
# Test: Antiinflammatory activity in human HaCaT cells assessed as inhibition of polyinosinic polycytidylic acid-stimulated MCP2 release at 10 uM measured after 6 hrs by ELISA
# Format: functional, cell-based
# Conditions: not given
# Method in brief: as §1
row,Structure (SMILES),inhibition
1,CCc1c(C)sc(NC(=O)C23CC4CC(CC(C4)C2)C3)c1C(=O)OC,Active
